Tested on: Fibroblast
Experiment: Multiplex assay against human fibroblast
Format: toxicity, cell-based
In short: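 At seeding, live cells were stained with Hoechst33342, BioTracker Green Microtubule Cytoskeleton Dye, MitoTracker Red and Annexin V Alexa Fluor 680. After compound addition they were imaged on a CQ1 microscope at 37°C and 5% CO2, and CellPathfinder machine-learning gating sorted them into Hoechst high-intensity objects or normal cells, with normal cells further split into healthy, pyknosed or fragmented nuclei and pyknosed cells into mitotic or apoptotic. Tubulin, mitochondrial-mass and membrane-permeability phenotypes are given as per cents of cells with healthy nuclei.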

[1] = 12 h, 1 µM, compound concentration 1 uM, replicate 1
[2] = 12 h, 1 µM, compound concentration 1 uM, replicate 2
[3] = 12 h, 10 µM, compound concentration 10 uM, replicate 1
[4] = 12 h, 10 µM, compound concentration 10 uM, replicate 2
[5] = 24 h, 1 µM, compound concentration 1 uM, replicate 1
[6] = 24 h, 1 µM, compound concentration 1 uM, replicate 2
[7] = 24 h, 10 µM, compound concentration 10 uM, replicate 1
[8] = 24 h, 10 µM, compound concentration 10 uM, replicate 2
[9] = 48 h, 1 µM, compound concentration 1 uM, replicate 1
[10] = 48 h, 1 µM, compound concentration 1 uM, replicate 2
[11] = 48 h, 10 µM, compound concentration 10 uM, replicate 1
[12] = 48 h, 10 µM, compound concentration 10 uM, replicate 2

## O=C(Nc1ccc(-n2nc(-c3cccnc3)cc2C(F)(F)F)cn1)c1ccc(-c2ccccc2)c(F)c1 [BI 2049]
[1]
  Population Apoptotic (%): 63%
  Population Fragmented Nuclei (%): 29%
  Population Healthy Nuclei (%): 30%
  Population Hoechst High Intensity Objects (%): 10%
  Population Membrane Permeable-Phenotype (%): 32%
  Population Mitochondria Different-Phenotype (%): 8%
  Population Mitotic Cells (%): 36%
  Population Normal (%): 89%
  Population Pyknosed Nuclei (%): 40%
  Population Tubulin-Different-Phenotype (%): 44%
  Total Cell Count: 92
[2]
  Population Apoptotic (%): 50%
  Population Fragmented Nuclei (%): 4%
  Population Healthy Nuclei (%): 85%
  Population Hoechst High Intensity Objects (%): 8%
  Population Membrane Permeable-Phenotype (%): 3%
  Population Mitochondria Different-Phenotype (%): 7%
  Population Mitotic Cells (%): 50%
  Population Normal (%): 91%
  Population Pyknosed Nuclei (%): 9%
  Total Cell Count: 69
[3]
  Population Apoptotic (%): 58%
  Population Fragmented Nuclei (%): 11%
  Population Healthy Nuclei (%): 41%
  Population Hoechst High Intensity Objects (%): 9%
  Population Membrane Permeable-Phenotype (%): 22%
  Population Mitochondria Different-Phenotype (%): 22%
  Population Mitotic Cells (%): 41%
  Population Normal (%): 90%
  Population Pyknosed Nuclei (%): 46%
  Population Tubulin-Different-Phenotype (%): 62%
  Total Cell Count: 93
[4]
  Population Apoptotic (%): 0%
  Population Fragmented Nuclei (%): 18%
  Population Healthy Nuclei (%): 81%
  Population Hoechst High Intensity Objects (%): 6%
  Population Membrane Permeable-Phenotype (%): 4%
  Population Mitochondria Different-Phenotype (%): 12%
  Population Mitotic Cells (%): 0%
  Population Normal (%): 93%
  Population Pyknosed Nuclei (%): 0%
  Population Tubulin-Different-Phenotype (%): 8%
  Total Cell Count: 65
[5]
  Population Apoptotic (%): 61%
  Population Fragmented Nuclei (%): 32%
  Population Healthy Nuclei (%): 36%
  Population Hoechst High Intensity Objects (%): 14%
  Population Membrane Permeable-Phenotype (%): 32%
  Population Mitochondria Different-Phenotype (%): 12%
  Population Mitotic Cells (%): 38%
  Population Normal (%): 85%
  Population Pyknosed Nuclei (%): 30%
  Population Tubulin-Different-Phenotype (%): 58%
  Total Cell Count: 98
[6]
  Population Apoptotic (%): 25%
  Population Fragmented Nuclei (%): 7%
  Population Healthy Nuclei (%): 83%
  Population Hoechst High Intensity Objects (%): 7%
  Population Membrane Permeable-Phenotype (%): 4%
  Population Mitochondria Different-Phenotype (%): 9%
  Population Mitotic Cells (%): 75%
  Population Normal (%): 92%
  Population Pyknosed Nuclei (%): 8%
  Population Tubulin-Different-Phenotype (%): 37%
  Total Cell Count: 96
[7]
  Population Apoptotic (%): 66%
  Population Fragmented Nuclei (%): 24%
  Population Healthy Nuclei (%): 42%
  Population Hoechst High Intensity Objects (%): 8%
  Population Membrane Permeable-Phenotype (%): 12%
  Population Mitochondria Different-Phenotype (%): 17%
  Population Mitotic Cells (%): 33%
  Population Normal (%): 91%
  Population Pyknosed Nuclei (%): 32%
  Population Tubulin-Different-Phenotype (%): 46%
  Total Cell Count: 99
[8]
  Population Apoptotic (%): 0%
  Population Fragmented Nuclei (%): 11%
  Population Healthy Nuclei (%): 84%
  Population Hoechst High Intensity Objects (%): 3%
  Population Membrane Permeable-Phenotype (%): 4%
  Population Mitochondria Different-Phenotype (%): 13%
  Population Mitotic Cells (%): 100%
  Population Normal (%): 96%
  Population Pyknosed Nuclei (%): 3%
  Population Tubulin-Different-Phenotype (%): 10%
  Total Cell Count: 82
[9]
  Population Apoptotic (%): 64%
  Population Fragmented Nuclei (%): 26%
  Population Healthy Nuclei (%): 45%
  Population Hoechst High Intensity Objects (%): 9%
  Population Membrane Permeable-Phenotype (%): 40%
  Population Mitochondria Different-Phenotype (%): 2%
  Population Mitotic Cells (%): 36%
  Population Normal (%): 90%
  Population Pyknosed Nuclei (%): 28%
  Population Tubulin-Different-Phenotype (%): 37%
  Total Cell Count: 97
[10]
  Population Apoptotic (%): 100%
  Population Fragmented Nuclei (%): 25%
  Population Healthy Nuclei (%): 72%
  Population Hoechst High Intensity Objects (%): 16%
  Population Membrane Permeable-Phenotype (%): 17%
  Population Mitotic Cells (%): 0%
  Population Normal (%): 83%
  Population Pyknosed Nuclei (%): 1%
  Population Tubulin-Different-Phenotype (%): 5%
  Total Cell Count: 66
[11]
  Population Apoptotic (%): 72%
  Population Fragmented Nuclei (%): 30%
  Population Healthy Nuclei (%): 50%
  Population Hoechst High Intensity Objects (%): 15%
  Population Membrane Permeable-Phenotype (%): 35%
  Population Mitochondria Different-Phenotype (%): 14%
  Population Mitotic Cells (%): 27%
  Population Normal (%): 84%
  Population Pyknosed Nuclei (%): 18%
  Population Tubulin-Different-Phenotype (%): 64%
  Total Cell Count: 113
[12]
  Population Apoptotic (%): 100%
  Population Fragmented Nuclei (%): 14%
  Population Healthy Nuclei (%): 85%
  Population Hoechst High Intensity Objects (%): 9%
  Population Membrane Permeable-Phenotype (%): 15%
  Population Mitochondria Different-Phenotype (%): 1%
  Population Mitotic Cells (%): 0%
  Population Normal (%): 90%
  Population Pyknosed Nuclei (%): 0%
  Population Tubulin-Different-Phenotype (%): 35%
  Total Cell Count: 140
